Reference: ChEMBL document CHEMBL2331117 (J Med Chem, 2013)

Tests used:
[1] = system: Plasma; experiment: Plasma concentration in athymic mouse plasma xenografted with human MCF7 cells at 100 mg/kg, po after 32 hrs; assay type: ADME, organism-based; parameters: dose 100 mg/kg, route oral; settings: in vivo, BLD = below limit of detection
Outline: (§1)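 MCF-7 cells (5 × 10^6, in 50% cold HBSS/50% growth-factor-reduced matrigel) were implanted subcutaneously in the hindflank of 5–8 week old female nude mice. At 40–150 mg tumour size, mice received a single oral dose of 100 mg/kg, and plasma was sampled at the listed times after dosing.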

[2] = target: Phosphatidylinositol 4,5-bisphosphate 3-kinase catalytic subunit alpha isoform (Homo sapiens, UniProt P42336); experiment: Inhibition of PI3Kalpha (unknown origin)
Phosphatidylinositol 4,5-bisphosphate 3-kinase catalytic subunit alpha isoform, sequence (P42336 whole entry, canonical isoform): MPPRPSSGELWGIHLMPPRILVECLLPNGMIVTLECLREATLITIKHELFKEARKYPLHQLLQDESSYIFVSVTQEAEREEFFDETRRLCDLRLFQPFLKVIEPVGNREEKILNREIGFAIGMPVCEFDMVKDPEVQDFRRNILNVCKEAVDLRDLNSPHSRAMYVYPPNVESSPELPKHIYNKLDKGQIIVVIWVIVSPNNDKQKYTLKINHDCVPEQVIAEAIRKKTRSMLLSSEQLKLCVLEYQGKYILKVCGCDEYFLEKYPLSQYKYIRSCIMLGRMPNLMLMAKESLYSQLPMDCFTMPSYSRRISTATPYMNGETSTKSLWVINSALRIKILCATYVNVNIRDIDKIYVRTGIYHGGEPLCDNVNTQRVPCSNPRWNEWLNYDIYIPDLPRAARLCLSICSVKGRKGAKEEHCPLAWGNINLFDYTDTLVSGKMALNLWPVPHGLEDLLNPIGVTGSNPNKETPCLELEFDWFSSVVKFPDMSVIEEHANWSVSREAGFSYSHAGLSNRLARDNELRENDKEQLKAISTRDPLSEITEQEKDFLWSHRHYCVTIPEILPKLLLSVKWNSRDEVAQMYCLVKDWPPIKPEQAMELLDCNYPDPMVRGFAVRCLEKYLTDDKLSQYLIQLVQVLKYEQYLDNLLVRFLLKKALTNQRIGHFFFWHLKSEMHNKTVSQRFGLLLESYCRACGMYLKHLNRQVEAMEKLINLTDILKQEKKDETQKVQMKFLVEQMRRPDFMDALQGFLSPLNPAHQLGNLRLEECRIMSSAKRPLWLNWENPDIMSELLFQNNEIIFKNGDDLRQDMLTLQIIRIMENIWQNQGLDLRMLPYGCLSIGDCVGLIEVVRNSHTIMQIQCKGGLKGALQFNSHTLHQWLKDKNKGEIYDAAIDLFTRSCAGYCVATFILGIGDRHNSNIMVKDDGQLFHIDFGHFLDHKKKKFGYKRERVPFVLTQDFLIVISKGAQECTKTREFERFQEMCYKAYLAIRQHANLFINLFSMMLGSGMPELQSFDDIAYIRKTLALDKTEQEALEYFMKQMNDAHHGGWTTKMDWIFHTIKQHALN
Outline: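 PI3Kα activity was read as the percentage of ATP consumed, by luciferase–luciferin chemiluminescence (Kinase-Glo). The reaction ran about 2 h at ambient temperature, with ATP consumption kept to 40–60%. Values are the mean of n ≥ 2.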

[3] = target: Phosphatidylinositol 3-kinase catalytic subunit type 3 (Homo sapiens, UniProt Q8NEB9); experiment: Inhibition of VPS34 (unknown origin)
Phosphatidylinositol 3-kinase catalytic subunit type 3, sequence (Q8NEB9 whole entry): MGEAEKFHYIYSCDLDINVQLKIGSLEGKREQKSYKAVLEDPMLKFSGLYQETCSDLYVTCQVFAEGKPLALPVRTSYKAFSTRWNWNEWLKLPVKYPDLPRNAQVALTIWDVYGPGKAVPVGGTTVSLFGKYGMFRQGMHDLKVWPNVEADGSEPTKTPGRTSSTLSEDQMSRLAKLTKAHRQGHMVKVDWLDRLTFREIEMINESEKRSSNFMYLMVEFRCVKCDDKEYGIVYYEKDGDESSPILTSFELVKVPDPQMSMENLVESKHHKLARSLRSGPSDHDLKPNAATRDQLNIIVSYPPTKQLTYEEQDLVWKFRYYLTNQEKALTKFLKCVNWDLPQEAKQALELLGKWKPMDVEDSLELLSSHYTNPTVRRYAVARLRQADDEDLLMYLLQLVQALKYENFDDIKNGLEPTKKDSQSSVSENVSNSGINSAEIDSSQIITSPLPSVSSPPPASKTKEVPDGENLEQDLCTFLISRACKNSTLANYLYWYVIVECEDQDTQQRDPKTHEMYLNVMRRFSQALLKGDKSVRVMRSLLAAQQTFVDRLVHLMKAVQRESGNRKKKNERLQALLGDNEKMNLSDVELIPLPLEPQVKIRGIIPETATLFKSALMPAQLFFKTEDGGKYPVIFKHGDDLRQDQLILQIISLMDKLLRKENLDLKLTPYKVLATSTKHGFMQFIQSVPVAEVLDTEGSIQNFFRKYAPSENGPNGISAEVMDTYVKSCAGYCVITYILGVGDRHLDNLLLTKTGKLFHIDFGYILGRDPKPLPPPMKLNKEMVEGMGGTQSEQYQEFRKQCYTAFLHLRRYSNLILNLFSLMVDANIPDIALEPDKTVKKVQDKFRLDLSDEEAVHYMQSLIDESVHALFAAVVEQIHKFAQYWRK

[4] = system: Mus musculus; experiment: In vivo inhibition of mTORC2-mediated phosphorylation of AKT at […] in human MCF7 cells xenografted into athymic nude mouse at 100 mg/kg, po after 8 hrs by Western blotting analysis relative to control; assay type: functional; settings: MCF7, 8 h
Outline: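 Human MCF-7 cells were implanted subcutaneously into the hindflank of female nude mice aged 5−8 weeks, at 5 × 10^6 cells in 50% cold HBSS/50% growth-factor-reduced matrigel. At a tumor size of 40−150 mg, mice got one oral dose. Tumor lysates were pooled per group. Phospho-AKT (T308) was read by Western blot and normalized to α-tubulin.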

[5] = Metabolic stability in monkey liver microsomes after 30 mins; assay type: ADME, Macaca mulatta, Microsome; settings: rhesus monkey, read-out: Stability
[6] = system: Mus musculus; experiment: In vivo inhibition of mTORC1-mediated phosphorylation of pS6 at (serine 240/244) in human PC3 cells xenografted into athymic nude mouse at 100 mg/kg, po after 24 hrs by Western blotting analysis relative to control; assay type: functional; settings: PC-3, 24 h
Outline: (§2)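 PC-3 cells grown in DMEM with 20% FBS were implanted subcutaneously at 3 × 10^6 cells in ice-cold HBSS into the hindflank of 5−8 week old male nude mice. At tumor size 200−500 mg, mice received a single oral dose of 100 mg/kg. Plasma and tumors were collected at 1, 4, 8, 16, 24 and 32 h. Tumor lysates from each group (n = 5) were pooled. Phospho-proteins were quantified by Western blot and normalized to α-tubulin.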

[7] = target: Cell division cycle 7-related protein kinase (Homo sapiens, UniProt O00311); experiment: Inhibition of CDC7 (unknown origin)
Cell division cycle 7-related protein kinase, sequence (O00311 whole entry): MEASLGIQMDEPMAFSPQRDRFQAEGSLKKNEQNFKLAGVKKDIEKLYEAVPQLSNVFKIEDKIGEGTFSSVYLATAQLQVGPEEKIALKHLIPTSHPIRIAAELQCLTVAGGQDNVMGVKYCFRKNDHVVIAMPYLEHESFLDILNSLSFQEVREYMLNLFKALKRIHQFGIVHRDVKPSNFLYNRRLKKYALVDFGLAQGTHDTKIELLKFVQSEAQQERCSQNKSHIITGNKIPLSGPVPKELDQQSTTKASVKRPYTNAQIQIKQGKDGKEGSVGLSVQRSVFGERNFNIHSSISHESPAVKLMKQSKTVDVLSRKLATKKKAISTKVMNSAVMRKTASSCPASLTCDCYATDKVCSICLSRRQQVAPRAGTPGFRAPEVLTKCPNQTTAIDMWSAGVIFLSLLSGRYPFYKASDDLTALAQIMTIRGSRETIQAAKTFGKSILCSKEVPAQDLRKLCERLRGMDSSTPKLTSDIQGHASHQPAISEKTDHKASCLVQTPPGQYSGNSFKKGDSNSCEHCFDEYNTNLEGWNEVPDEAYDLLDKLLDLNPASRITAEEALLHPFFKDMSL

[8] = Cmax in CD rat at 3 mg/kg, po; assay type: ADME, organism-based; parameters: dose 3 mg/kg, route oral; settings: in vivo
Outline: (§3)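 Single-dose PK: female athymic nude mice (10 mg/kg), female CD rats and male beagle dogs (3 mg/kg), male cynomolgus monkeys (3 mg/kg), given iv and by oral gavage. Solution in EPW (5% ethanol/45% PEG400/water), with 1:2 HCl (m/m) for mouse, rat and dog and 1:1.5 HCl (m/m) for monkey. Plasma levels followed over 24 h.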

[9] = Cmax in CD rat at 3 mg/kg, iv; assay type: ADME, organism-based; parameters: dose 3 mg/kg, route intravenous; settings: in vivo; outline: as §3
[10] = system: Mus musculus; experiment: In vivo inhibition of mTORC1-mediated phosphorylation of 4EBP1 at ([…]) in human PC3 cells xenografted into athymic nude mouse at 100 mg/kg, po after 4 hrs by Western blotting analysis relative to control; assay type: functional; settings: PC-3, 4 h; outline: as §2
[11] = system: MCF7; experiment: Antitumor activity against human MCF7 cells xenografted in athymic nude mouse at 50 mg/kg, po qd for 14 days relative to control; assay type: functional
Outline: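 Female athymic nude (NCr) mice, 5–8 weeks old, bearing subcutaneous MCF-7 tumors staged at 100–200 mg. Compound given orally qd for 14 days at 50 or 100 mg/kg as a solution/fine suspension in water with a 1:1 molar ratio of 1 N HCl. Caliper tumor mass = length × width²/2, measured twice weekly; body mass recorded daily.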

[12] = AUC (0 to infinity) in Beagle dog at 3 mg/kg, iv; assay type: ADME, organism-based, Canis lupus familiaris; parameters: time infinity, dose 3 mg/kg, route intravenous; settings: plasma; outline: as §3
[13] = system: Mus musculus; experiment: In vivo inhibition of mTOR1-mediated phosphorylation of p70S6K at […] in human PC3 cells xenografted into athymic nude mouse at 100 mg/kg, po after 8 hrs by Western blotting analysis relative to control; assay type: functional; settings: PC-3, 8 h
Outline: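 PC-3 cells (3 × 10⁶, passages 10–14, in ice-cold HBSS) were implanted sc in 5–8 week old male nude mice. Tumors of 200–500 mg received a single oral 100 mg/kg dose. Plasma and tumor were collected at 1, 4, 8, 16, 24 and 32 h and homogenized in buffer. Lysates were pooled per group (n = 5), and phospho-proteins were measured by Western blot normalized to α-tubulin.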

[14] = system: Mus musculus; experiment: In vivo inhibition of mTORC2-mediated phosphorylation of AKT at […] in human PC3 cells xenografted into athymic nude mouse at 100 mg/kg, po after 24 hrs by Western blotting analysis relative to control; assay type: functional; settings: PC-3, 24 h
Outline: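 Human PC-3 cells were implanted subcutaneously into the hindflank of male nude mice aged 5−8 weeks, at 3 × 10^6 cells (passages 10−14, >95% viability) in ice-cold HBSS. At a tumor size of 200−500 mg, mice got one oral 100 mg/kg dose. Tumors were taken at 1, 4, 8, 16, 24 and 32 h. Lysates (n = 5 per group) were pooled, and phospho-AKT (T308) was read by Western blot, normalized to α-tubulin.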

[15] = Drug uptake in tumor of athymic mouse xenografted with human MCF7 cells at 100 mg/kg, po after 32 hrs; assay type: ADME, organism-based, Neoplasm; parameters: dose 100 mg/kg, route oral; settings: read-out: Drug uptake
[16] = system: Mus musculus; experiment: In vivo inhibition of mTORC2-mediated phosphorylation of AKT at serine 473 in human MCF7 cells xenografted into athymic nude mouse at 100 mg/kg, po after 32 hrs by Western blotting analysis relative to control; assay type: functional; settings: MCF7, 32 h
Outline: (§4)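 MCF-7 cells (DMEM, 10% FBS) were implanted subcutaneously at 5 × 10^6 cells in 50% cold HBSS/50% growth-factor-reduced matrigel into the hindflank of 5−8 week old female nude mice. At tumor size 40−150 mg, mice received a single oral dose of 100 mg/kg. Tumor lysates were pooled per group. Phospho-AKT (S473, T308), p70S6K (T389), S6 (S240/244) and 4E-BP1 (T37/46) were measured by Western blot normalized to α-tubulin.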

[17] = Metabolic stability in dog liver microsomes after 30 mins; assay type: ADME, Canis lupus familiaris, Microsome; settings: read-out: Stability
[18] = Metabolic stability in human liver microsomes after 30 mins; assay type: ADME, Microsome; settings: read-out: Stability
[19] = system: Mus musculus; experiment: In vivo inhibition of mTORC1-mediated phosphorylation of pS6 at (serine 240/244) in human MCF7 cells xenografted into athymic nude mouse at 100 mg/kg, po after 32 hrs by Western blotting analysis relative to control; assay type: functional; settings: MCF7, 32 h; outline: as §4
[20] = system: Mus musculus; experiment: In vivo inhibition of mTORC1-mediated phosphorylation of 4EBP1 at ([…]) in human MCF7 cells xenografted into athymic nude mouse at 100 mg/kg, po after 1 hr by Western blotting analysis relative to control; assay type: functional; settings: MCF7, 1 h
[21] = system: Plasma; experiment: Plasma concentration in athymic mouse plasma xenografted with human MCF7 cells at 100 mg/kg, po after 24 hrs; assay type: ADME, organism-based; parameters: dose 100 mg/kg, route oral; settings: in vivo, BLD = below limit of detection; outline: as §1
[22] = Plasma protein binding in human at 5 uM; assay type: ADME, cell-free; settings: read-out: PPB (converted)

Cp [1]: BLD | IC50 [2]: > 3 µM | IC50 [3]: > 3.5 µM | remaining at 0.5 h [5]: 65% | IC50 [7]: > 3.5 µM | Cmax [8]: 707 nM | Cmax [9]: 4.12 µM | AUC(0-inf) [12]: 11 µM·h | concentration at 32 h [15]: 100 nM | remaining at 0.5 h [17]: 82% | remaining at 0.5 h [18]: 93% | Cp [21]: BLD | fraction unbound at 5 µM [22]: 0.14
SMILES: Cc1c(C(=O)N2CCOc3ccc(-c4ccc(N)nc4)cc3C2)ccc(S(C)(=O)=O)c1F
inhibition in vivo at 100 mg/kg [4]: -2% | inhibition in vivo at 100 mg/kg [6]: 8% | inhibition in vivo at 100 mg/kg [10]: 84% | Activity [11]: 22% | inhibition in vivo at 100 mg/kg [13]: 92% | inhibition in vivo at 100 mg/kg [14]: 11% | inhibition in vivo at 100 mg/kg [16]: 11% | inhibition in vivo at 100 mg/kg [19]: -3% | inhibition in vivo at 100 mg/kg [20]: 94%
